Results pooled from the literature.
Each line is one published result; the experiments were not run side by side.
TEK: Angiopoietin-1 receptor (TEK, Homo sapiens, UniProt Q02763)
TEK Y897S: Angiopoietin-1 receptor (TEK, Homo sapiens, UniProt Q02763, Y897S)

O=C1Nc2ccc(Cl)cc2C1=Cc1cc(Cl)c(O)c(Cl)c1 — remaining signal (TEK; cell-free assay; 0.5 µM): 93%
CC/C(=N\NC(=O)NCc1cccc(O)c1)c1ccc(O)c(C)c1O — inhibition (TEK; enzyme activity; inhibitor; 0.1 µM): -0.2%
Nc1ncnc2occ(-c3ccc(NC(=O)Nc4cc(C(F)(F)F)ccc4F)cc3)c12 — remaining signal (TEK; cell-free assay; 20 µM): 0%
CN(C)c1ncnc(-c2ccc3nc(Nc4cc(CN5CCN(C(=O)CC(F)(F)F)CC5)ccn4)[nH]c3c2)c1Cl — remaining binding (TEK; cell-free assay; competition with immobilised ligand; 1 µM): 87%
CCCS(=O)(=O)Nc1ccc(F)c(C(=O)c2c[nH]c3ncc(-c4ccc(Cl)cc4)cc23)c1F — inhibition (TEK; enzyme activity; inhibitor; 1 µM): < 10%
Cc1c[nH]c2nccc(Oc3c(F)cc(Nc4cc(Cl)nc(N)n4)cc3F)c12 — remaining binding (TEK; cell-free assay; competition with immobilised ligand; 0.1 µM): 95%
Cc1cc(NC(=O)c2cccc3cc(-c4cccc5[nH]nc(N)c45)ccc23)ccc1F — activity vs control (TEK Y897S; enzyme activity; inhibitor; 0.1 µM): 103%
CNC(=O)c1cc2c(Oc3ccc(NC(=O)C4(C(=O)Nc5ccc(F)cc5)CC4)cc3)ccnc2cc1OC — inhibition (TEK; enzyme activity; inhibitor; radiometric; 1 µM): 99%
Cc1ccc(C(=O)NCc2ccsc2)cc1C#Cc1cn(C(C)C)c2ncnc(N)c12 — activity vs control (TEK; enzyme activity; inhibitor; 1 µM): 6%
COc1cc(Nc2cnc(C#N)c(O[C@H](C)CN(C)C)n2)ncc1-c1cnn(C)c1 — remaining activity (TEK; enzyme activity; inhibitor; radiometric; 10 µM): 90%
CNC(=O)c1cc(Oc2ccc(NC(=O)Nc3ccc(Cl)c(C(F)(F)F)c3)cc2)ccn1 — remaining signal (TEK; cell-free assay; 0.5 µM): 104%
Cc1cnc(NC2CCOCC2)nc1-n1cnc(C(=O)NC(CN)c2cc(F)cc(Cl)c2)c1 (stereo not shown) — remaining activity (TEK; enzyme activity; inhibitor; radiometric; 1 µM): 105%
CNCc1ccc(-c2cc(-c3nc(-c4ccc(S(=O)(=O)C(C)C)cc4)cnc3N)on2)cc1 — inhibition (TEK; enzyme activity; inhibitor; 0.4 µM): 0%
Cc1noc([C@H]2C[C@@H](c3ccc(C(F)(F)F)cc3)CN(C(=O)N3CCS(=O)(=O)C3)C2)n1 — remaining binding (TEK; cell-free assay; competition with immobilised ligand; 1 µM): 100%
COc1cc(/C=C/C(=O)CC(=O)/C=C/c2ccc(O)c(OC)c2)ccc1O — activity vs control (TEK; enzyme activity; inhibitor; 1 µM): 112%
COc1cc2ncnc(Nc3ccc(Oc4ccccc4)c(C)c3C)c2cc1OC — inhibition (TEK; enzyme activity; inhibitor; 1 µM): 6%
CCCCN(CCCC)C(=O)CN1C[C@@H](c2cc(OC)c3c(c2)OCO3)[C@H](C(=O)O)[C@H]1CC(C)(C)CCC — remaining binding (TEK; cell-free assay; competition with immobilised ligand; 1 µM): 100%
Cc1ccc(NC(=O)c2ccc(C)c(C(F)(F)F)c2)cc1C#Cc1nn(C2CCC(O)CC2)c2ncnc(N)c12 (stereo not shown) — remaining activity (TEK Y897S; enzyme activity; inhibitor; 10 µM): 0%
CC(C)CC(=O)N1CCc2nc(-c3ccc(Br)cc3)nc(N(C)Cc3ccccc3)c2C1 — remaining binding (TEK; cell-free assay; competition with immobilised ligand; 0.1 µM): 100%
O=C(Nc1cnn(-c2csc(C(=O)NC3COC3)c2)c1)Nc1ccccc1Cl — remaining activity (TEK; enzyme activity; inhibitor; 5 µM): 100%
CCOC(=O)c1cc2cc(-c3cc(C(=O)NCc4ccc(C(=O)O)cc4)nn3C)ccc2[nH]1 — remaining binding (TEK; cell-free assay; competition with immobilised ligand; 0.1 µM): 83%
O=C(Nc1cnn(-c2csc(C(=O)NC3COC3)c2)c1)Nc1c(F)cccc1Cl — remaining activity (TEK; enzyme activity; inhibitor; 5 µM): 105%
O=C(CSc1nc2nccnc2c(=O)n1CCc1ccccc1)Nc1nccs1 — inhibition (TEK; enzyme activity; inhibitor; 10 µM): 6%
CCCOc1ccc(OC)c(F)c1C(=O)c1ccc(C(=O)N[C@@H]2CNC[C@H]2NC(=O)c2ccc3[nH]ncc3c2)cc1 — remaining activity (TEK; enzyme activity; inhibitor; 10 µM): 49%
Cc1[nH]c(/C=C2\C(=O)Nc3ccc(F)cc32)c(C)c1C(=O)N[C@H]1CCN(C(=O)N(C)C)C1 — remaining activity (TEK; enzyme activity; inhibitor; 1 µM): 87%
N#CCCc1ccc2c(c1)-c1[nH]c3ccc([N+](=O)[O-])cc3c1CC(=O)N2 — remaining signal (TEK; cell-free assay; 0.5 µM): 97.6%
CCN(CC)CCNC(=O)c1c(C)[nH]c(/C=C2\C(=O)Nc3ccc(F)cc32)c1C — inhibition (TEK; enzyme activity; inhibitor; 10 µM): 74%
CC(=O)N1CCC(c2ccc(C(=O)NC3=NCCN3)cc2C(F)(F)F)CC1 — remaining binding (TEK; cell-free assay; competition with immobilised ligand; 1 µM): 100%
COc1cc2nccc(Oc3ccc(NC(=O)c4c5n(n(-c6ccc(F)cc6)c4=O)CCCC5)cc3)c2cc1OC — inhibition (TEK; enzyme activity; inhibitor; 0.1 µM): 26%
CN([C@@H]1CCc2c(CC(=O)O)c3cc(S(C)(=O)=O)ccc3n2C1)S(=O)(=O)c1ccc(F)cc1 — remaining binding (TEK; cell-free assay; competition with immobilised ligand; 1 µM): 88%
CC(C)(C)c1nc(-c2cccc(NS(=O)(=O)c3c(F)cccc3F)c2F)c(-c2ccnc(N)n2)s1 — remaining activity (TEK; enzyme activity; inhibitor; radiometric; 1 µM): 58%
